# Experiments:
# ATH-8 cell line [1] = experiment: Required dose to reduce viability of normal uninfected ATH8 cells.; assay type: functional; conditions: Homo sapiens, read-out: ID50 (the source's name)
# MT4 [2] = experiment: Toxicity was determined by evaluation of cluster morphology and reclustering properties in mock infected MT-4 cells at 0.2 uM concentration; assay type: cell-based; conditions: human, mt4, 0.2 µM
# [3] = Therapeutic index (Ratio = ID50/ED50).
# MT4 [4] = experiment: Protection was determined by evaluation of cluster morphology and reclustering properties in […] MT-4 cells at 0.2 uM concentration; assay type: functional, Homo sapiens
# ATH-8 cell line [5] = experiment: Protection of ATH8 cells against the cytopathic effect of HIV.; assay type: functional; conditions: Homo sapiens, read-out: ED50 (the source's name)
# MT4 [6] = experiment: Protection was determined by evaluation of cluster morphology and reclustering properties in […] MT-4 cells at 5 uM concentration; Range is 10-40; assay type: functional, Homo sapiens
# Procedure, shortened: (§1)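 MT4 cells infected with HIV (300 CCID50/well) were seeded at 2.5×10^5 cells/mL with compound at 125, 5, 0.2, 0.008 or 0.00032 µM and kept 5 days at 37 °C. Clusters were scored microscopically, dispersed by pipetting, and reclustering assessed after 4 h at 37 °C. Scoring: +++ >90% protection.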
# MT4 [7] = experiment: Toxicity was determined by evaluation of cluster morphology and reclustering properties in mock infected MT-4 cells at 125 uM concentration; assay type: cell-based; conditions: human, mt4, 125 µM
# MT4 [8] = experiment: Protection was determined by evaluation of cluster morphology and reclustering properties in […] at 0.008 uM concentration.; assay type: functional, Homo sapiens
# MT4 [9] = experiment: Toxicity was determined by evaluation of cluster morphology and reclustering properties in mock infected MT-4 cells at 5 uM concentration; Range is 10-40; assay type: cell-based; conditions: human, mt4, 5 µM
# MT4 [10] = experiment: Protection was determined by evaluation of cluster morphology and reclustering properties in […] MT-4 cells at 0.2 uM concentration; Range is 10-40; assay type: functional, Homo sapiens; procedure, shortened: as §1
# MT4 [11] = experiment: Protection was determined by evaluation of cluster morphology and reclustering properties in […] MT-4 cells at 5 uM concentration.; assay type: functional, Homo sapiens; procedure, shortened: as §1
# MT4 [12] = experiment: Toxicity was determined by evaluation of cluster morphology and reclustering properties in mock infected MT-4 cells at 5 uM concentration; assay type: cell-based; conditions: human, mt4, 5 µM
# Procedure, shortened: (§2)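 Mock-infected MT4 cells were seeded at 2.5×10^5 cells/mL with compound at 125–0.00032 µM and cultured 5 days at 37 °C. Cluster morphology was scored microscopically, then cells were dispersed by pipetting and reclustering read after 4 h. Scoring: ++ >90%, + 10–40%, − <10% toxicity.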
# MT4 [13] = experiment: Protection was determined by evaluation of cluster morphology and reclustering properties in […] MT-4 cells at 0.008 uM concentration; Range is 10-40; assay type: functional, Homo sapiens; procedure, shortened: as §1
# MT4 [14] = experiment: Protection was determined by evaluation of cluster morphology and reclustering properties in […] MT-4 cells at 0.00032 uM concentration; Range is 10-40; assay type: functional, Homo sapiens; procedure, shortened: as §1
# MT4 [15] = experiment: Toxicity was determined by evaluation of cluster morphology and reclustering properties in mock infected MT-4 cells at 0.00032 uM concentration; assay type: cell-based; conditions: human, mt4, 0.00032 µM; procedure, shortened: as §2
# MT4 [16] = experiment: Toxicity was determined by evaluation of cluster morphology and reclustering properties in mock infected MT-4 cells at 0.008 uM concentration; Range is 10-40; assay type: cell-based; conditions: human, mt4, 0.008 µM; procedure, shortened: as §2
# MT4 [17] = experiment: Protection was determined by evaluation of cluster morphology and reclustering properties in […] MT-4 cells at 125 uM concentration; Range is 40-60; assay type: functional, Homo sapiens
# MT4 [18] = experiment: Protection was determined by evaluation of cluster morphology and reclustering properties in […] at 5 uM concentration; Range is 40-60; assay type: functional, Homo sapiens
# MT4 [19] = experiment: Toxicity was determined by evaluation of cluster morphology and reclustering properties in mock infected MT-4 cells at 125 uM concentration; Range is 10-40; assay type: cell-based; conditions: human, mt4, 125 µM; procedure, shortened: as §2
# MT4 [20] = experiment: Protection was determined by evaluation of cluster morphology and reclustering properties in mock infected MT-4 cells at 125 uM concentration; assay type: functional, Homo sapiens; conditions: in the assay text read “HIV infected” for “mock infected”; procedure, shortened: as §1
# MT4 [21] = experiment: Protection was determined by evaluation of cluster morphology and reclustering properties in […] at 0.008 uM concentration; Range is 40-60; assay type: functional, Homo sapiens; procedure, shortened: as §1
# MT4 [22] = experiment: Toxicity was determined by evaluation of cluster morphology and reclustering properties in mock infected MT-4 cells at 0.008 uM concentration; assay type: cell-based; conditions: human, mt4, 0.008 µM; procedure, shortened: as §2
Compound,IC50 (ATH-8 cell line [1]) [µM],Toxicity (MT4 [2]) [%],selectivity ratio [3],Protection (MT4 [4]) [%],EC50 (ATH-8 cell line [5]) [µM],Toxicity (MT4 [7]) [%],Protection (MT4 [8]) [%],Protection (MT4 [11]) [%],Toxicity (MT4 [12]) [%],other results
CO[C@H]1C[C@H](n2cc(C)c(=O)[nH]c2=O)O[C@@H]1CO,88,< 10,< 0.9,<10,> 100,> 90,<10,,,Protection (MT4 [6]): 10%; Toxicity (MT4 [9]): 10%
Cc1cn([C@H]2CC[C@@H](CO)O2)c(=O)[nH]c1=O,> 2000,< 10,> 20,,100,< 10,<10,>90,< 10,Protection (MT4 [10]): 10%
Cc1cn([C@H]2C[C@H](F)[C@@H](CO)O2)c(=O)[nH]c1=O [ALOVUDINE],15,> 90,10,,1.4,> 90,,,> 90,Protection (MT4 [13]): 10%; Protection (MT4 [14]): 10%; Toxicity (MT4 [15]): < 10%; Toxicity (MT4 [16]): 10%
Cc1cn([C@H]2C[C@H](O)[C@@H](CO)O2)c(=O)[nH]c1=O [DOXRIBTIMINE],> 100,< 10,,<10,> 100,< 10,,<10,< 10,Protection (MT4 [17]): 40%
Cc1cn([C@H]2C[C@H](N=[N+]=[N-])[C@@H](CO)O2)c(=O)nc1N,> 100,< 10,,,> 100,,,,< 10,Protection (MT4 [10]): 10%; Protection (MT4 [18]): 40%; Toxicity (MT4 [19]): 10%; Protection (MT4 [20]): >90%
Cc1cn([C@H]2C[C@H](N=[N+]=[N-])[C@@H](CO)O2)c(=O)[nH]c1=O (stereo in doubt; 1a) [ZIDOVUDINE],45,,19,>90,2.4,,,,,Protection (MT4 [14]): 10%; Toxicity (MT4 [12]; 5 µM): > 90%; Toxicity (MT4 [7]; 125 µM): > 90%; Protection (MT4 [21]): 40%; Toxicity (MT4 [15]): < 10%; Toxicity (MT4 [22]): < 10%
Nc1ccn([C@H]2C[C@H](O)[C@@H](CO)O2)c(=O)n1 [DOXECITINE],> 100,< 10,,<10,> 100,> 90,<10,<10,,Toxicity (MT4 [9]): 10%
NCC1C=CC(n2ccc(N)nc2=O)O1 (stereo unspecified),> 500,< 10,> 1.9,<10,260,,,<10,< 10,Protection (MT4 [17]): 40%; Toxicity (MT4 [19]): 10%
